In ChEMBL document CHEMBL5370680, “Design and Biological Evaluation of Piperazine-Bearing Nitrobenzamide Hypoxia/GDEPT Prodrugs: The Discovery of CP-506” (ACS Med Chem Lett, 2023):

Tests used:
HCT-116 [1] = assay: Antiproliferative activity against wild type human HCT-116 cells assessed as cell growth inhibition measured after 4 hrs; assay type: functional, cell-based; settings: HCT-116, 4 h
In short: (§1)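 Monolayer antiproliferative assay using wild-type cells and isogenic lines transfected with AKR1C3 or E. coli NfsA. Cells exposed to prodrug for 4 h, then regrown for 5 days. IC50 is 50% growth inhibition versus untreated controls. Mean values reported, CV <20%.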

HCT-116 [2] = assay: Antiproliferative activity against human HCT-116 cells expressing AKR1C3 assessed as cell growth inhibition measured after 4 hrs; assay type: functional, cell-based; settings: HCT-116, 4 h; in short: as §1
HCT-116 [3] = assay: Antiproliferative activity against human HCT-116 cells expressing NfsA of Escherichia coli assessed as cell growth inhibition measured after 4 hrs; assay type: functional; settings: HCT-116, 4 h; in short: as §1
[4] = Selectivity ratio of IC50 for antiproliferative activity against wild type human HCT-116 cells to IC50 for antiproliferative activity against human HCT-116 cells expressing AKR1C3; assay type: functional; settings: time 4 hrs
In short: (§2)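 Ratio of mean IC50 in non-transfected wild-type cells to mean IC50 in the AKR1C3- or NfsA_Ec-transfected line. IC50 is from a 4 h prodrug exposure and 5 days' regrowth.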

[5] = Selectivity ratio of IC50 for antiproliferative activity against wild type human HCT-116 cells to IC50 for antiproliferative activity against human HCT-116 cells expressing NfsA of Escherichia coli; assay type: functional; settings: time 4 hrs; in short: as §2
NCI-H1299 [6] = assay: Antiproliferative activity against wild type human NCI-H1299 cells assessed as cell growth inhibition measured after 4 hrs; assay type: functional, cell-based; settings: NCI-H1299, 4 h; in short: as §1
NCI-H1299 [7] = assay: Antiproliferative activity against human NCI-H1299 cells expressing AKR1C3 assessed as cell growth inhibition measured after 4 hrs; assay type: functional, cell-based; settings: NCI-H1299, 4 h; in short: as §1
NCI-H1299 [8] = assay: Antiproliferative activity against human NCI-H1299 cells expressing NfsA of Escherichia coli assessed as cell growth inhibition measured after 4 hrs; assay type: functional; settings: NCI-H1299, 4 h; in short: as §1
[9] = Selectivity ratio of IC50 for antiproliferative activity against wild type human NCI-H1299 cells to IC50 for antiproliferative activity against human NCI-H1299 cells expressing AKR1C3; assay type: functional; settings: time 4 hrs; in short: as §2
[10] = Selectivity ratio of IC50 for antiproliferative activity against wild type human NCI-H1299 cells to IC50 for antiproliferative activity against human NCI-H1299 cells expressing NfsA of Escherichia coli; assay type: functional; settings: time 4 hrs; in short: as §2
HCT-116 [11] = assay: Antiproliferative activity against human HCT-116 cells in three-dimensional cell culture multicellular layer expressing NfsA of Escherichia coli assessed as fold change in plating efficiency at 10 uM; assay type: functional
In short: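 Mixed MCLs of wild-type HCT116 with 3% NfsA_Ec-expressing cells, against 100% wild-type MCLs, exposed to 10 μM prodrug. Clonogenic plating efficiency measured. Fold change is the plating-efficiency ratio between wild-type and transfected MCLs. ≥3 independent experiments.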

HCT-116 [12] = assay: Antiproliferative activity against human HCT-116 cells in three-dimensional cell culture multicellular layer expressing AKR1C3 assessed as fold change in plating efficiency at 10 uM; assay type: functional
In short: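 100% AKR1C3-expressing HCT116 MCLs, against wild-type HCT116 MCLs, exposed to 10 μM prodrug. Clonogenic plating efficiency measured. Fold change is the plating-efficiency ratio between wild-type and transfected MCLs. ≥3 independent experiments.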

[13] = Octanol/water partition coefficient, log D of the compound at pH 7.4; assay type: physicochemical
In short: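 Octanol–water partition coefficient by shake-flask method at pH 7.4.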

SiHa [14] = assay: Antiproliferative activity against human SiHa cells assessed as inhibition of cell growth incubated for 4 hrs under aerobic condition and measured after 5 days regrowth under aerobic condition; assay type: functional, cell-based
In short: (§3)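 Low-density monolayer antiproliferative assay. Cells exposed to prodrug for 4 h under aerobic or anoxic conditions, then regrown aerobically for 5 days. IC50 is the concentration giving 50% growth inhibition versus untreated controls. Mean values reported, CV <20%.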

SiHa [15] = assay: Antiproliferative activity against human SiHa cells assessed as inhibition of cell growth incubated for 4 hrs under anoxic condition and measured after 5 days regrowth under aerobic condition; assay type: functional, cell-based; in short: as §3
[16] = Selectivity ratio of IC50 for antiproliferative activity against human SiHa cells assessed as inhibition of cell growth under aerobic condition to IC50 for antiproliferative activity against human SiHa cells assessed as inhibition of cell growth under anoxic condition; assay type: functional
In short: (§4)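 Hypoxic cytotoxicity ratio is aerobic IC50 divided by anoxic IC50. Each IC50 comes from a 4 h drug exposure under aerobic or anoxic conditions, followed by 5 days' aerobic regrowth, relative to untreated controls.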

HCT-116 [17] = assay: Antiproliferative activity against human HCT-116 cells assessed as inhibition of cell growth incubated for 4 hrs under aerobic condition and measured after 5 days regrowth under aerobic condition; assay type: functional, cell-based; in short: as §3
HCT-116 [18] = assay: Antiproliferative activity against human HCT-116 cells assessed as inhibition of cell growth incubated for 4 hrs under anoxic condition and measured after 5 days regrowth under aerobic condition; assay type: functional, cell-based; in short: as §3
[19] = (§5) Selectivity ratio of IC50 for antiproliferative activity against human HCT-116 cells assessed as inhibition of cell growth under aerobic condition to IC50 for antiproliferative activity against human HCT-116 cells assessed as inhibition of cell growth under anoxic condition; assay type: functional; in short: as §4
HCT-116 [20] = assay: Antiproliferative activity against human HCT-116 cells overexpressing cytochrome P450 oxidoreductase assessed as inhibition of cell growth incubated for 4 hrs under anoxic condition and measured after 5 days regrowth under aerobic condition; assay type: functional, cell-based; in short: as §3
HCT-116 [21] = assay: Antiproliferative activity against human HCT-116 cells overexpressing cytochrome P450 oxidoreductase assessed as inhibition of cell growth incubated for 4 hrs under aerobic condition and measured after 5 days regrowth under aerobic condition; assay type: functional, cell-based; in short: as §3
[22] = as §5, with “cells overexpressing cytochrome P450 oxidoreductase” for “cells”; assay type: functional; in short: as §4
[23] = Toxicity in NIH-III nude mouse xenografted with human HCT-116 cells expressing NfsA of Escherichia coli assessed as body weight loss at 1000 micromol/kg, ip BID; assay type: organism-based; settings: in vivo, at 1000 µmol/kg
HCT-116 [24] = assay: Antiproliferative activity against human HCT-116 cells in three-dimensional cell culture multicellular layers assessed as log cell killing under anoxic condition at 100 uM; assay type: functional
In short: (§6)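 HCT116 three-dimensional multicellular layers exposed to 100 μM prodrug under aerobic or anoxic conditions. Clonogenic survivors per MCL counted. Log cell kill = log CS(control) − log CS(treated). Mean of ≥3 independent experiments.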

HCT-116 [25] = assay: Antiproliferative activity against human HCT-116 cells in three-dimensional cell culture multicellular layers assessed as log cell killing under aerobic condition at 100 uM; assay type: functional; in short: as §6
[26] = Toxicity in NIH-III nude mouse xenografted with human HCT-116 cells expressing NfsA of Escherichia coli assessed as body weight loss at 1000 micromol/kg, ip BID measured on day 6; assay type: organism-based; settings: in vivo, 144 h, at 1000 µmol/kg, time 6 day
[27] = Toxicity in NIH-III nude mouse xenografted with human HCT-116 cells expressing NfsA of Escherichia coli assessed as body weight loss at 1000 micromol/kg, ip BID measured on day 16; assay type: organism-based; settings: in vivo, 384 h, dose 1000 µmol/kg, time 16 day
[28] = Metabolic stability in mouse liver microsome assessed as half life in presence of NADPH by LC-MS/MS analysis; assay type: ADME; settings: liver microsomes
In short: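 Male mouse hepatic microsomes incubated with prodrug for 30 min, with or without NADPH cofactor. Percentage of parent compound remaining tracked from triplicate incubations. Half-life estimated from this loss.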

SMILES | IC50 (HCT-116 [1]) [µM] | IC50 (HCT-116 [2]) [µM] | IC50 (HCT-116 [3]) [µM] | Ratio IC50 [4] | Ratio IC50 [5] | IC50 (NCI-H1299 [6]) [µM] | IC50 (NCI-H1299 [7]) [µM] | IC50 (NCI-H1299 [8]) [µM] | Ratio IC50 [9] | Ratio IC50 [10] | fold change (FC) (HCT-116 [11]) | fold change (FC) (HCT-116 [12]) | logD [13] | IC50 (SiHa [14]) [µM] | IC50 (SiHa [15]) [µM] | Ratio IC50 [16] | IC50 (HCT-116 [18]) [µM] | IC50 (HCT-116 [20]) [µM] | IC50 (HCT-116 [21]) [µM] | Ratio IC50 [22] | further results
CS(=O)(=O)OCCN(CCBr)c1c(C(=O)NCCO)cc([N+](=O)[O-])cc1[N+](=O)[O-] | 66 | 1.1 | 0.016 | 60 | 4125 | 114 | 7.4 | 0.048 | 15 | 2375 | 29 | 100500 | 1 | 19 | 2.7 | 7 | 2.5 | 0.14 | 41 | 293 | IC50 (HCT-116 [17]): 38 µM; Ratio IC50 [19]: 15
CCN1CCN(C(=O)c2cc(N(CCBr)CCBr)c(S(=O)(=O)CC)cc2[N+](=O)[O-])CC1 | 95 | 62 | 0.186 | 1.5 | 511 | 67 | 54 | 0.552 | 1.2 | 121 | 5178 | 0.9 | 2.1 | 253 | 23 | 11 | 27 | 2.8 | 60 | 21 | Activity [23]: < 10%; LCK (HCT-116 [24]): 0.016; LCK (HCT-116 [25]): 2.3; Activity [26]: <= 7%; Activity [27]: Non-Toxic; IC50 (HCT-116 [17]): 142 µM; Ratio IC50 [19]: 5.3
CCS(=O)(=O)c1cc([N+](=O)[O-])c(C(=O)N2CCN(C(C)C)CC2)cc1N(CCBr)CCBr | 65 | 70 | 0.496 | 0.9 | 131 | 49 | 67 | 0.685 | 0.7 | 73 | 351 | 0.9 | 2.5 | – | – | – | – | – | – | – | –
CCN1CCN(C(=O)c2cc(N(CCBr)CCOS(C)(=O)=O)c(S(=O)(=O)CC)cc2[N+](=O)[O-])CC1 | – | – | – | – | – | – | – | – | – | – | – | – | 1 | > 300 | 15 | >20 | 18 | 2.8 | 122 | 44 | LCK (HCT-116 [24]): 0.016; LCK (HCT-116 [25]): 2.3
CCN1CCN(C(=O)c2cc(N(CCBr)CCBr)c(S(C)(=O)=O)cc2[N+](=O)[O-])CC1 | 77 | 49 | 0.104 | 1.6 | 740 | 71 | 71 | 0.175 | 1 | 406 | 825 | 1.2 | 1.7 | 164 | 10 | 16 | 21 | 0.66 | 54 | 82 | Activity [23]: < 10%; LCK (HCT-116 [24]): 0.016; LCK (HCT-116 [25]): 2.3; half-life [28]: 6.05 min; Activity [26]: <= 7%; Activity [27]: Non-Toxic; IC50 (HCT-116 [17]): 145 µM; Ratio IC50 [19]: 6.9
CN1CCN(C(=O)c2cc(N(CCBr)CCOS(C)(=O)=O)c(S(C)(=O)=O)cc2[N+](=O)[O-])CC1 | – | – | – | – | – | – | – | – | – | – | – | – | 0.3 | 561 | 47 | 12 | 23 | 1.6 | 139 | 87 | LCK (HCT-116 [24]): 0.016; LCK (HCT-116 [25]): 2.3; IC50 (HCT-116 [17]): 368 µM; Ratio IC50 [19]: 16
CN1CCN(C(=O)c2cc(N(CCBr)CCBr)c(S(C)(=O)=O)cc2[N+](=O)[O-])CC1 | 102 | 70 | 0.089 | 1.5 | 1146 | 98 | 102 | 0.154 | 1 | 636 | 1531 | 1.1 | 1.4 | 241 | 16 | 15 | 24 | 0.88 | 82 | 93 | LCK (HCT-116 [24]): 0.016; LCK (HCT-116 [25]): 2.3; IC50 (HCT-116 [17]): 160 µM; Ratio IC50 [19]: 6.6
CC(C)N1CCN(C(=O)c2cc(N(CCBr)CCBr)c(S(C)(=O)=O)cc2[N+](=O)[O-])CC1 | 61 | 53 | 0.132 | 1.2 | 462 | 59 | 69 | 0.287 | 0.9 | 206 | 1943 | 0.9 | 1.9 | – | – | – | – | – | – | – | –
CCS(=O)(=O)c1cc([N+](=O)[O-])c(C(=O)N2CCN(C)CC2)cc1N(CCBr)CCBr | 83 | 73 | 0.231 | 1.1 | 359 | 85 | 58 | 0.546 | 1.5 | 156 | 709 | 1.1 | 2.2 | – | – | – | – | – | – | – | –
CCN1CCN(C(=O)c2cc(N(CCBr)CCOS(C)(=O)=O)c(S(C)(=O)=O)cc2[N+](=O)[O-])CC1 [CP-506] | – | – | – | – | – | – | – | – | – | – | – | – | 0.6 | 459 | 22 | 21 | 14 | 1.2 | 112 | 93 | LCK (HCT-116 [24]): 0.016; LCK (HCT-116 [25]): 2.3; half-life [28]: 41.2 min; IC50 (HCT-116 [17]): 288 µM; Ratio IC50 [19]: 21
